Test system: monoclonal anti-HpTGEKP antibody
Assay type: binding, mouse
Conditions: gas phase complex dissociation; for TambΔSmg# / ΔGm0g# / ΔHm0g#: neutral and resting complex, Tamb 298 K, two measurement series except 02; for ΔHm0g# (approximate values in running text): text rounding of Table 3
Method in brief: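 Test phospho-hexapeptides and monoclonal antibody, each in 200 mM ammonium acetate, were mixed at a 3:1 peptide:antibody molar ratio. The mixtures were nano-electrosprayed, and multiply charged immune complex ions underwent gas phase dissociation; an unphosphorylated hexapeptide served as control. Data were duplicate series (mean, SD), fitted with a Boltzmann sigmoid. Enthalpies came from Arrhenius and Gibbs-Helmholtz plots taken at 1/Tamb.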

| Substance | TambΔSmg# [kcal/mol] | ΔGm0g# | ΔHm0g# | ΔHm0g# (approximate values in running text) |
| --- | --- | --- | --- | --- |
| HpSGERP [compound 06] | -15.87 | +64.65 kJ/mol | -0.418 kcal/mol | – |
| HpTEEKP [compound 09] | -15.93 | +64.64 kJ/mol | -0.485 kcal/mol | approx. −2.0 kJ/mol |
| HpTGEKL [compound 07] | -15.82 | +64.69 kJ/mol | -0.363 kcal/mol | – |
| HpTGEKP [compound 01] | -15.8 | +64.75 kJ/mol | -0.33 kcal/mol | – |
| HpTGERP [compound 02] | -15.74 | +64.79 kJ/mol | -0.261 kcal/mol | – |
| HpTGKKP [compound 05] | -15.06 | +64.84 kJ/mol | +1.81 kJ/mol | approx. +0.3 kJ/mol |
| HpTREKP [compound 10] | -15.43 | +64.83 kJ/mol | +0.28 kJ/mol | ~+1.8 kJ/mol |

— paper PMC9826235 (Chembiochem, 2022)
